Calls of active or inactive are those of the source. No cut-off for these calls is given here.
Tests used:
[1] = target: T1, Neutrophil elastase (Homo sapiens) (UniProt P08246); assay: Inhibition of human neutrophil elastase
T1 sequence (whole entry): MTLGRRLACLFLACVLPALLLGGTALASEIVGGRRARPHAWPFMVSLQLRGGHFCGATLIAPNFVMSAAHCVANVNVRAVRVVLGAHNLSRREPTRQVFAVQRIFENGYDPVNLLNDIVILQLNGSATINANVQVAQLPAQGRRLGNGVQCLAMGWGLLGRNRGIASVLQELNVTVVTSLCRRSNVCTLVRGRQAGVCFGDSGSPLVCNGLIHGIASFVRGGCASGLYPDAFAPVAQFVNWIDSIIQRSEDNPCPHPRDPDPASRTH
How it was run: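 Human elastase (final 70 nM; added from a stock in 0.05 mM sodium acetate/0.5 M NaCl pH 5.50) in 0.1 M HEPES/0.5 M NaCl pH 7.25 at 25 °C. Substrate was methoxysuccinyl-Ala-Ala-Pro-Val p-nitroaniline, with single inhibitor level from DMSO. […] read for 2 min against a DMSO-only hydrolysis control. % inhibition = (1 − v/vo)×100, mean of duplicate or triplicate runs.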

[2] = target: T2, Myeloblastin (Homo sapiens) (UniProt P24158); assay: Inhibition of human neutrophil proteinase 3
T2 sequence (whole entry): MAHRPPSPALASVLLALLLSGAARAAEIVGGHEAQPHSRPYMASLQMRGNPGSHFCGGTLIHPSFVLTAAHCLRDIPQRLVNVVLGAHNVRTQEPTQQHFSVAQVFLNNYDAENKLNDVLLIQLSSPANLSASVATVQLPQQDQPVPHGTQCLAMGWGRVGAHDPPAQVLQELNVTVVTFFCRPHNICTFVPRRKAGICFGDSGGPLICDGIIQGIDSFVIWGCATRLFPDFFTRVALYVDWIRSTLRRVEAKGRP
How it was run: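 Human proteinase 3 (final 34.5 nM; added from a stock in 0.1 M phosphate pH 6.50) in 0.1 M HEPES/0.5 M NaCl pH 7.25 at 25 °C. Thiobenzyl ester substrate Boc-Ala-Ala-NVa-SBzl, with 5,5′-dithio-bis(2-nitrobenzoic acid) from DMSO and single inhibitor level from DMSO. Absorbance followed at […] for 2 min against an uninhibited hydrolysis control. % inhibition = (1 − v/vo)×100, duplicate or triplicate mean.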

SMILES	inhibition [1]	inhibition [2]
CCN1CN(Cc2cccc(NC(=O)CCOC)c2)S(=O)(=O)N1CC	inactive	inactive
CCN1CN(Cc2cccc(NC(=O)c3ccccc3)c2)S(=O)(=O)N1CC	inactive	inactive
CCN1CN(Cc2cn(CC(=O)c3ccccc3F)nn2)S(=O)(=O)N1CC	inactive	inactive
CCN1CN(Cc2cccc(NC(=O)NCCc3ccccc3)c2)S(=O)(=O)N1CC	inactive	inactive
CCN1C(=O)N(C(Cc2ccccc2)C(=O)Nc2ccccc2NC(=O)OCC(C)C)S(=O)(=O)N1CC (stereo unspecified)	Active	inactive
CCN1CN(Cc2cn(CC(=O)c3cccs3)nn2)S(=O)(=O)N1CC	inactive	inactive
CCN1CN(Cc2cccc(NC(=O)c3cccc(OC)c3)c2)S(=O)(=O)N1CC	inactive	inactive
CCN1CN(Cc2cccc(NC(=O)c3cccc(Oc4ccccc4)c3)c2)S(=O)(=O)N1CC	inactive	inactive
